Screening data (PubChem)
PHOSPHO1 block – blocks human PHOSPHO1 phosphatase activity; Q8TCT1; recombinant PHOSPHO1, absorbance phosphatase assay; inhibition, % at 13.3 µM; 1.1% of 290,000 active; AID 1565; in the data active means inhibition above about 60%
Target sequence (Q8TCT1 whole entry, looked up): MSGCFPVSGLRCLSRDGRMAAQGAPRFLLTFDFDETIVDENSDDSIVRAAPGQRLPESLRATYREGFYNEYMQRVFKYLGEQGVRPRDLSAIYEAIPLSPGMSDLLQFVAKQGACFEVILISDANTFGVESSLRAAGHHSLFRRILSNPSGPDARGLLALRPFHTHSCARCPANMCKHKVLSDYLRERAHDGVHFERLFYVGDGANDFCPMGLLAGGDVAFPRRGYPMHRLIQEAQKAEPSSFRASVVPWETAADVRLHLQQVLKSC
PfG6PD inh – PfG6PD (Plasmodium falciparum) enzyme inhibition; PfGluPho enzyme, NADPH resazurin-diaphorase fluorescence; inhibition, % at 20 µM; 0.78% of 350,000 active; AID 504690;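 active means inhibition reaching at least a set limit at 20 µM in the primary screen, cut at about 59% in these data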
EP2 antag – blocks the human prostaglandin E2 receptor EP2. P43116. C6 glioma cells expressing human EP2, cAMP TR-FRET; cells stimulated with saturating PGE2. inhibition, % at 25 µM. 0.52% of 260,000 active. AID 1422;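 active means percent inhibition above 40 after rounding to a whole number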;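 further: rat C6 glioma host cells with rolipram phosphodiesterase inhibitor present; the protocol text gives 20 µM as final concentration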
Target sequence (P43116 whole entry, looked up): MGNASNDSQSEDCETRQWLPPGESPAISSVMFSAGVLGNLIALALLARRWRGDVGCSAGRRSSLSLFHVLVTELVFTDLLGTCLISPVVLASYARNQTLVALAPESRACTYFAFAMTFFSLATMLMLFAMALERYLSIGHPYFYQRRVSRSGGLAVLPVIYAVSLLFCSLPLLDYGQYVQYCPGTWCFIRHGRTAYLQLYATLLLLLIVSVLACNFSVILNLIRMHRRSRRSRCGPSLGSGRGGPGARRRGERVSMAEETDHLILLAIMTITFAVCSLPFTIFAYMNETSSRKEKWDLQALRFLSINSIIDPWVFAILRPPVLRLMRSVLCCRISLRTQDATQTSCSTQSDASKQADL
EP2 modulator – EP2 receptor (human) modulation. EP2-expressing cells, cAMP HTRF FRET, PGE2 co-stimulation. induction, % at 25 µM. AID 940. P43116. 0.83% of 260,000 active;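 active means compounds whose cAMP rise, as percent of the full-agonist control response, exceeds 60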;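 further: rat C6 glioma line stably carrying human EP2 under a CMV promoter; the protocol text gives 20 µM as final concentration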
HKDC1 inhibitor – blocks human hexokinase HKDC1 activity. Q2TB90. 0.16% of 340,000 active. inhibition, % at 20 µM. recombinant HKDC1, G6PDH/diaphorase resazurin coupled fluorescence;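 active means inhibition above about 35% when tested at 20 µM, limit read from the data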
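Incubation: 90 min at room temperature in dark / Material: recombinant HKDC1 (HK5) hexokinase enzyme, produced in-house / Quantity: enzyme 5 µg/mL final / Compound: one dose of 20 µM, 1% DMSO / Reagent: glucose and ATP substrates / Buffer or medium: Tris pH 8.0 buffer with MgCl2, Tween-20, BSA, BME / Technique: resorufin fluorescence at 613 nm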
TbHK1 inh – T. brucei hexokinase 1 inhibition; recombinant TbHK1, G6PDH-coupled NADH A340; inhibition, % at 10 µM; 0.11% of 220,000 active;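 active means inhibition of 50% or more in the single-dose primary screen; inactive means inhibition below 50%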
PfG6PD confirm – PfG6PD inhibition, single-dose confirmed | recombinant PfGluPho, NADPH-diaphorase-resazurin fluorescence | 34% of 2,400 active | shares compounds with PfG6PD inh | inhibition, % at 20 µM;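 active means inhibition of at least 50% at 20 µM in any single replicate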
Diaph ctr 10uM – counter-screen for P. falciparum G6PD inhibitors: diaphorase inhibitors, oxidizers; shares compounds with PfG6PD inh; diaphorase-coupled resazurin reduction, fluorescence, NADPH 10 uM; inhibition, % at 20 µM; 39% of 820 active;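 active means average inhibition reaching 50% or more with the compound at 20 µM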;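 further: resorufin red fluorescence formed as diaphorase reduces resazurin using NADPH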
Diaph ctr 30uM – diaphorase inhibition or oxidation at 30 uM NADPH | shares compounds with PfG6PD inh | inhibition, % at 20 µM | Diaphorase/resazurin coupled assay, resorufin fluorescence | 29% of 820 active;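 active means inhibition averaging 50% or more, tested at 20 µM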
Numbers stand for hits; i = inactive; nt = not tested or not shown. A selection: hits, their analogues and other compounds. The true share with any hit is near 2.5%.

SMILES | PHOSPHO1 block | PfG6PD inh | EP2 antag | EP2 modulator | HKDC1 inhibitor | TbHK1 inh | PfG6PD confirm | others
Cc1nc2cc(NC(=O)c3ccc(Br)s3)ccc2s1 | i | 67 | nt | nt | i | nt | i
CCNC(=S)N(Cc1ccc(F)cc1)Cc1cc2ccc(OC)cc2[nH]c1=O | nt | nt | i | i | nt | nt | nt
Cc1ccc(-n2sc3ccccc3c2=O)cc1 | i | 115 | i | i | i | 66 | 101 | Diaph ctr 10uM=i;Diaph ctr 30uM=i
Cn1c(=O)oc2cc(S(=O)(=O)N3CCC(C(N)=O)(N4CCCCC4)CC3)ccc21 | nt | nt | i | i | nt | nt | nt
CC1(OC(=O)CCc2ccccc2)C(=O)C=C2C=C(c3ccc(C#N)cc3)N(C(CO)CO)C=C2C1=O (stereo not given) | i | 65 | i | i | i | i | i
Cc1ncc(-c2ccncc2)c(C2CCCN(C(=O)c3ccc(N(C)C)cc3)C2)n1 (stereo not given) | nt | nt | nt | i | nt | nt | nt
CCOC(=O)CN1C(=O)C(C)(C)Oc2ccc(C(=O)Nc3ccc(C(C)C)cc3)cc21 | nt | nt | i | i | nt | nt | nt
CCOc1ccccc1NS(=O)(=O)c1c(C)noc1C | i | 63 | i | i | i | i | 54 | Diaph ctr 10uM=i;Diaph ctr 30uM=i
O=S(=O)(NCc1ccccc1F)c1ccc(S(=O)(=O)N2CCOCC2)cc1 | nt | nt | i | i | nt | nt | nt
O=C1C2C(C(=O)N1/N=C/c1ccc([N+](=O)[O-])o1)C1C=CC2C12CC2 (stereo not given) | i | i | i | i | i | i | nt
CCCn1c(SCC(=O)Nc2ccccc2C)nnc1C(C)C | nt | nt | i | i | nt | nt | nt
O=C(Nc1ccc(Cl)cc1)c1ccc(-n2cncn2)c([N+](=O)[O-])c1 | i | 83.7 | i | i | i | i | i
Clc1ccc(-n2c(SCCN3CCCCC3)nnc2-c2cccnc2)cc1 | nt | nt | i | i | nt | nt | nt
Cc1cccc(S(=O)(=O)Nc2ccc(C)c3c2OC(C)(C)C3)c1 | i | 107.1 | i | i | i | i | i
CCNC(=O)NC(=O)COC(=O)c1ccccc1SCC(=O)NC(=O)NCC | i | 59.4 | i | i | i | i | i
Cc1cc(C)nc(NNS(=O)(=O)c2ccc(F)c(Cl)c2)n1 | nt | i | nt | nt | i | nt | nt
CCOC(=O)c1ccc(S(=O)(=O)Nc2cc(C(=O)O)ccc2Cl)cc1 | i | i | i | i | i | i | i
Cc1ccc(-c2nc(CS(=O)CC(=O)NC3CCCCC3)c(C)o2)cc1 (stereo not given) | i | i | nt | nt | i | nt | nt
CC(=NNC(=S)N1CCN(c2ccccn2)CC1)c1ccccn1 | nt | 84 | nt | nt | i | nt | i
Cc1cc(-n2c(C)cc(C(=O)CSc3ccccn3)c2C)no1 | nt | 67.4 | nt | nt | i | nt | i
COc1ccc2ccccc2c1-c1sc(Nc2ccccc2)n[n+]1-c1ccc(F)cc1 | i | 98.9 | nt | nt | i | nt | 79.5 | Diaph ctr 10uM=75.0;Diaph ctr 30uM=59.4
COc1ccc(OC)c(/C=N/NC(=O)c2c(C)nc3ccc(C)cn23)c1 | i | 62.1 | nt | nt | i | nt | i
CN1CC(C(=O)O)CC1=O (stereo not given) | nt | nt | i | i | nt | nt | nt
CCc1ccc(C(c2c(C)nn(-c3ccccc3)c2N)c2c(C)nn(-c3ccccc3)c2N)cc1 | i | i | i | i | i | i | nt
COc1ccc2[nH]c(=O)c(CN(Cc3ccc4c(c3)OCO4)Cc3nnnn3C3CCCC3)cc2c1 | nt | nt | i | i | nt | nt | nt
SMILES | PHOSPHO1 block | PfG6PD inh | EP2 antag | EP2 modulator | HKDC1 inhibitor | TbHK1 inh | PfG6PD confirm | others
CC1(C)CC(=O)C2=C(C1)NC(=S)C(C#N)C21CCCCC1 (stereo not given) | i | 76.4 | i | i | i | i | i
Nc1nonc1-n1nnc(C(=O)N/N=C/c2cccc(F)c2)c1-c1ccccc1 | i | 85.3 | nt | nt | i | nt | i
Cc1ccc2nc3sc(C(=O)N4CCOCC4)c(N)c3cc2c1 | 85.6 | 83.8 | i | i | i | i | 52.2 | Diaph ctr 10uM=60.9;Diaph ctr 30uM=i
CC(=O)N1CCN(c2ccc(NCc3cccc4ccccc34)cc2)CC1 | i | 63 | nt | nt | i | nt | i
Cc1ccc(SCCC(=O)N/N=C/c2cccnc2)cc1 | i | 74.1 | i | i | i | i | 67.0 | Diaph ctr 10uM=79.9;Diaph ctr 30uM=65.7
Cc1nc(NC(=O)C2CCCC2)sc1Cc1ccc2c(c1)OCO2 | i | i | i | i | i | i | nt
Cc1nn(C(=O)CNS(=O)(=O)c2ccccc2)c(C)c1Sc1ccc(Cl)cc1 | i | 80 | i | i | i | i | i
CCOCCCN=C1Sc2nc3c(C)c(C)ccc3cc2CN1CCOC | nt | nt | i | i | nt | nt | nt
O=C(NNC(=O)c1ccccc1OCc1ccc(F)cc1)c1ccccc1O | i | 120 | nt | nt | i | nt | 70 | Diaph ctr 10uM=67;Diaph ctr 30uM=50
Nc1nonc1-n1nnc(C(=O)N/N=C/c2cccnc2)c1-c1ccccc1 | i | i | nt | nt | i | nt | nt
O=C(c1ccc2nc(-c3ccco3)c(-c3ccco3)nc2c1)N1CCSCC1 | nt | nt | i | i | nt | nt | nt
CCn1c(SCC(=O)Nc2ccc(F)cc2)nnc1-c1cnccn1 | i | 87.5 | nt | nt | i | nt | i
Cc1nc(NS(=O)(=O)c2ccccc2)sc1C(=O)N/N=C/c1ccccc1 | i | 74.1 | i | i | i | i | i
O=C(Nc1ccc2nc(-c3ccccc3)[nH]c2c1)c1cccs1 | i | 75.6 | i | i | i | i | i
O=C(Nc1ccccc1)c1ccc2nc(-c3ccco3)c(-c3ccco3)nc2c1 | i | 61.2 | i | i | i | i | i
Cc1nc2c(=O)n(C)c(=O)[nH]c2n1C | nt | nt | i | i | nt | nt | nt
O=C1CCN(S(=O)(=O)c2ccccc2)N1 | i | i | nt | i | i | i | nt
COc1ccccc1Nc1nnc(SCc2cc(=O)n3cc(C)ccc3n2)s1 | i | 69.3 | i | i | i | i | i
O=C(Cc1ccc(-n2cnnn2)cc1)NC1(c2ccc3c(c2)OCO3)CCCC1 | nt | nt | nt | i | nt | nt | nt
Cc1nnc(N/N=C/c2ccc(Br)cc2)n1N | i | i | nt | nt | i | nt | nt
CC1(OC(=O)CCc2ccccc2)C(=O)C=C2C=C(c3ccc(C#N)cc3)N(C3CCCCC3)C=C2C1=O (stereo not given) | i | 75 | i | i | i | i | i
CSc1n[nH]c2nc3c(c(=O)n12)C1(CCCCC1)Cc1ccccc1-3 | i | i | i | i | i | i | nt
Cc1ccc2cccc(NS(=O)(=O)c3ccccc3)c2n1 | i | 139 | nt | nt | i | nt | 105 | Diaph ctr 10uM=102;Diaph ctr 30uM=80
CN(C(=S)NC(=O)C1CC1)c1ccc(O)cc1 | nt | 60 | nt | nt | i | nt | i
O=C(Cc1ccccc1)Nc1cccc([N+](=O)[O-])c1 | i | i | i | i | i | i | nt
CSc1nc(=NC(C)=O)ss1 | i | 68.1 | i | i | i | i | i
